Test results taken from ChEMBL document CHEMBL4261575, “Structure-guided approach identifies a novel class of HIV-1 ribonuclease H inhibitors: binding mode insights through magnesium complexation and site-directed mutagenesis studies” (Medchemcomm, 2018).
Active and inactive are the calls of the source. The calls are words filed in the database; no cut-off is given here.

Key:
[1] = biological target: Human immunodeficiency virus type 1 reverse transcriptase (Human immunodeficiency virus 1, UniProt Q72547); assay: Inhibition of HIV1 reverse transcriptase RNase H activity using 18-nucleotide 3'-fluorescein-labeled RNA/5'-[…]-labeled DNA hybrid as substrate after 1 hr by fluorescence assay
How it was run: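 Polymerase-independent RNase H assay with 20 ng wild-type RT in 50 mM Tris-HCl pH 7.8, 6 mM MgCl2, 1 mM DTT and 80 mM KCl. Substrate was 0.25 μM RNA/DNA hybrid with a fluorescein-labelled RNA and a dabcyl-labelled DNA. Inhibitor was diluted in water over increasing concentrations. Incubation 1 h at 37 °C, stopped with EDTA, read at 490/528 nm. IC50 was averaged over three independent experiments.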

[2] = biological target: Human immunodeficiency virus type 1 reverse transcriptase (Human immunodeficiency virus 1) (UniProt Q72547); assay: Inhibition of HIV1 reverse transcriptase RNase H activity using 18-nucleotide 3'-fluorescein-labeled RNA/5'-[…]-labeled DNA hybrid as substrate assessed as remaining activity at 100 uM after 1 hr by fluorescence assay relative to control
How it was run: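 Wild-type RT (20 ng) RNase H reaction in Tris-HCl pH 7.8 buffer with 6 mM MgCl2, 1 mM DTT and 80 mM KCl. Substrate was 0.25 μM fluorescein/dabcyl RNA/DNA hybrid, with compound at 100 μM. Incubation 1 h at 37 °C, EDTA stop, fluorescence at 490/528 nm. Activity is given as percentage of control.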

[3] = (§1) Binding affinity to Mg2+ assessed as hyperchromic effect at 3 x 10^-5 M to 8 x 10^-5 M by UV-Vis spectrophotometric method
How it was run: (§2)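 UV-vis titration with MgCl2 in a 1 cm quartz cuvette. MgCl2 was diluted in absolute ethanol to 13 stock solutions spanning 4 10–5 to 0.2 M. Spectra were followed for absorbance changes and isosbestic points. Each experiment was done in triplicate.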

[4] = biological target: Human immunodeficiency virus type 1 reverse transcriptase (Human immunodeficiency virus 1, UniProt Q72547, N474A); assay: Inhibition of HIV1 group M subtype B reverse transcriptase p66 N474A mutant RNase H activity using 18-nucleotide 3'-fluorescein-labeled RNA/5'-[…]-labeled DNA hybrid as substrate after 1 hr by fluorescence assay; design: species or system HIV-1 group M
How it was run: (§3)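 Mutations were introduced into the p66 subunit of subtype B RT. Enzyme amounts were set within the linear range: R448A 37.5 ng, N474A 62.5 ng, A502F 100 ng, R557A 75 ng. Buffer was 50 mM Tris-HCl pH 7.8, 6 mM MgCl2, 1 mM DTT, 80 mM KCl, with 0.25 μM fluorescein/dabcyl hybrid and water-diluted inhibitor. Incubation 1 h at 37 °C, EDTA stop, read at 490/528 nm.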

[5] = Selectivity ratio of IC50 for HIV1 group M subtype B reverse transcriptase p66 R448A mutant RNase H activity to IC50 for HIV1 reverse transcriptase RNase H activity
[6] = Binding affinity to Mg2+ at 3 x 10^-5 M to 8 x 10^-5 M by UV-Vis spectrophotometric method
How it was run: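 UV-vis spectrophotometric titration of the compound in absolute ethanol with MgCl2, read in a quartz cuvette with a 1 cm path. MgCl2 was diluted in absolute ethanol to 13 stock solutions spanning 4 10–5 to 0.2 M (stock concentrations). Spectra were recorded across increasing Mg2+ levels, and isosbestic points were used to judge complexation equilibria. Each experiment was done in triplicate.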

[7] = test system: Human immunodeficiency virus 1; assay: Antiviral activity against HIV1 assessed as inhibition of viral replication at 40 uM by cell-based assay; type: functional, organism-based
[8] = biological target: Human immunodeficiency virus type 1 reverse transcriptase (Human immunodeficiency virus 1, UniProt Q72547, R557A); assay: Inhibition of HIV1 group M subtype B reverse transcriptase p66 R557A mutant RNase H activity using 18-nucleotide 3'-fluorescein-labeled RNA/5'-[…]-labeled DNA hybrid as substrate after 1 hr by fluorescence assay; design: species or system HIV-1 group M; how it was run: as §3
[9] = biological target: Human immunodeficiency virus type 1 reverse transcriptase (Human immunodeficiency virus 1, UniProt Q72547, R448A); assay: Inhibition of HIV1 group M subtype B reverse transcriptase p66 R448A mutant RNase H activity using 18-nucleotide 3'-fluorescein-labeled RNA/5'-[…]-labeled DNA hybrid as substrate after 1 hr by fluorescence assay; design: species or system HIV-1 group M; how it was run: as §3
[10] = Selectivity ratio of IC50 for HIV1 group M subtype B reverse transcriptase p66 A502F mutant RNase H activity to IC50 for HIV1 reverse transcriptase RNase H activity
[11] = Selectivity ratio of IC50 for HIV1 group M subtype B reverse transcriptase p66 R557A mutant RNase H activity to IC50 for HIV1 reverse transcriptase RNase H activity
[12] = biological target: Human immunodeficiency virus type 1 reverse transcriptase (Human immunodeficiency virus 1, UniProt Q72547, A502F); assay: Inhibition of HIV1 group M subtype B reverse transcriptase p66 A502F mutant RNase H activity using 18-nucleotide 3'-fluorescein-labeled RNA/5'-[…]-labeled DNA hybrid as substrate after 1 hr by fluorescence assay; design: species or system HIV-1 group M; how it was run: as §3
[13] = Selectivity ratio of IC50 for HIV1 group M subtype B reverse transcriptase p66 N474A mutant RNase H activity to IC50 for HIV1 reverse transcriptase RNase H activity
[14] = as §1; how it was run: as §2; remark: listed apart in the source

SMILES | IC50 [1] | Activity [2] | other results
C[S+]([O-])CCC(NS(=O)(=O)c1ccccc1)C(=O)O (configuration not stated) | > 100 µM | 86% | –
CCOc1cc(/C=C2\SC(=S)N(c3ccccc3)C2=O)cc([N+](=O)[O-])c1O | 12.8 µM | – | Activity [3]: Active; IC50 [4]: 146 µM; Ratio IC50 [5]: 0.9; Activity [6]: Active; inhibition [7]: inactive; IC50 [8]: 18.6 µM; IC50 [9]: 11.3 µM; Ratio IC50 [10]: 2.1; Ratio IC50 [11]: 1.5; IC50 [12]: 26.3 µM; Ratio IC50 [13]: 11.4; Activity [14]: Active
COc1cc(N2CCCC2)c(OC)cc1/C=C1/NC(=O)NC1=O | 9.35 µM | – | IC50 [4]: > 300 µM; Ratio IC50 [5]: 1.2; Activity [6]: Active; inhibition [7]: inactive; IC50 [8]: 20.5 µM; IC50 [9]: 11 µM; Ratio IC50 [10]: 3.5; Ratio IC50 [11]: 2.2; IC50 [12]: 32.5 µM; Ratio IC50 [13]: > 32
O=C(CSc1nc2ccccc2o1)Nc1ncn[nH]1 | > 100 µM | 82.7% | –
CC(Oc1ccc(C(C)(C)C)cc1)C(=O)NN (configuration not stated) | > 100 µM | 70.4% | –
CCN1C(=O)/C(=C/c2ccc(O)c([N+](=O)[O-])c2)SC1=S | > 100 µM | 65.5% | –
CCCc1cc2c(cc1/C=C1\NC(=O)NC1=O)OCO2 | 91.6 µM | – | –
O=C(O)CCCC(=O)NC1CCCCCCC1 | > 100 µM | 76.3% | –
Cc1ccc(C2CC2C(=O)NN)cc1 (configuration not stated) | > 100 µM | 83.5% | –
COC(=O)c1c(-c2cccs2)csc1NC(=O)C1CC=CCC1C(=O)O (configuration not stated) | > 100 µM | 93% | –
O=C(O)COc1ccc(/C=C2\NC(=O)NC2=O)cc1I | > 100 µM | 67.5% | –
COc1cc(/C=N/NC(=O)COc2cccc(C)c2)c(O)c([N+](=O)[O-])c1 | > 100 µM | 59.4% | –
O=C(O)C1Sc2[nH]c(=O)sc2C2c3ccccc3OC(=O)C12 (configuration not stated) | > 100 µM | 80% | –
CC(C)c1ccc(O)c(=O)c(O)c1 [BETA-THUJAPLICINOL] | – | – | IC50 [4]: 0.1 µM; Ratio IC50 [5]: 0.7; IC50 [8]: 0.21 µM; IC50 [9]: 0.14 µM; Ratio IC50 [10]: 0.85; Ratio IC50 [11]: 1.05; IC50 [12]: 0.17 µM; Ratio IC50 [13]: 0.5
CC1=C(C(=O)O)N2C(=O)C(NC(=O)c3ccn(C)n3)C2SC1 (configuration not stated) | > 100 µM | 80% | –
O=C(N/N=C\c1cc([N+](=O)[O-])c(O)cc1O)c1ccccc1O | 49.9 µM | – | –
COc1ccccc1NC(=O)C1CCCCC1(C)C(=O)O (configuration not stated) | 61.2 µM | – | –
Cc1cc(/C=C2\SC(N)=NC2=O)c(C)n1-c1ccc(F)cc1 | 12.3 µM | – | Activity [6]: inactive
CCOC(=O)C12CC(OC3CCCCC3)C1(c1ccccc1)NC(=O)C2=O (configuration not stated) | > 100 µM | 80.4% | –
O=C1Nc2ccccc2/C1=N\NC(=O)c1ccc(O)cc1O | 36.4 µM | – | –
NNC(=O)c1cccc(Cn2cc(Br)c([N+](=O)[O-])n2)c1 | > 100 µM | 94.6% | –
CCc1nnc(NC(=O)C(=O)NCCOC(=O)c2ccccc2)s1 | > 100 µM | 77.9% | –
COc1cccc(/C=C2\NC(=O)NC2=O)c1-c1ccc(OC(=O)Nc2ccccc2)cc1 | 28.1 µM | – | –

SMILES | IC50 [1] | Activity [2] | other results
Cc1nc(N)sc1C(=O)N/N=C\c1ccc(O)c([N+](=O)[O-])c1 | > 100 µM | 55% | –
CCCCC(CC)CN1C(=O)C(O)=C(C(C)=O)C1c1ccco1 (configuration not stated) | > 100 µM | 77.5% | –
COc1ccccc1/C=C/CN1CCNC(=O)C1CC(=O)O (configuration not stated) | > 100 µM | 83.7% | –
Cc1ccc(C2NC(=O)C(O)=C2C(=O)c2cccs2)cc1 (configuration not stated) | > 100 µM | 81.8% | –
Cc1cccc(OCC(=O)NC(Cc2ccccc2)C(=O)O)c1 (configuration not stated) | > 100 µM | 87.2% | –
CCCOC(=O)CNc1n[nH]c(=O)[nH]c1=O | > 100 µM | 89.1% | –
CCOc1cccc(/C=C2\SC(=O)NC2=O)c1O | > 100 µM | 60% | –
CC(=O)c1cc2c(cc1NC(=O)CCC(=O)O)OCO2 | > 100 µM | 89.5% | –
NC(=O)N(CCC(=O)O)c1ccc(Br)cc1 | > 100 µM | 84.5% | –
CCOc1cc(/C=C2\NC(=O)NC2=O)c(Cl)cc1OC | > 100 µM | 70% | –
O=C1NC(=O)/C(=C/c2ccc(Cl)c(Cl)c2)S1 | > 100 µM | 80.5% | –
COc1cc(NC(=O)C2CC(=O)N=C(N)S2)cc(OC)c1 (configuration not stated) | > 100 µM | 74.5% | –
O=C(OCCOCn1cc(Br)c(=O)[nH]c1=O)c1ccccc1 | > 100 µM | 69.1% | –
NNC(=O)C12CC3CC(C1)CC(n1cnc(Cl)n1)(C3)C2 | > 100 µM | 73.4% | –
CCOc1ccc(/C=C2\SC(=O)NC2=O)cc1OCc1ccc(Cl)c(Cl)c1 | 5.17 µM | – | IC50 [4]: > 300 µM; Ratio IC50 [5]: 1.4; Activity [6]: inactive; inhibition [7]: inactive; IC50 [8]: 12.5 µM; IC50 [9]: 7.01 µM; Ratio IC50 [10]: 5.3; Ratio IC50 [11]: 2.5; IC50 [12]: 26.7 µM; Ratio IC50 [13]: > 59
O=C(O)CC1CSc2ccccc2NC1=O (configuration not stated) | > 100 µM | 76.5% | –
Cc1cc(/C=C2\SC(=N)NC2=O)c(C)n1-c1ccc(Cl)cc1 | 16.1 µM | – | Activity [6]: inactive
CCOc1ccc(/C=C2\NC(=O)NC2=O)c(Cl)c1OC | 84.2 µM | – | –
CSCCC(NS(=O)(=O)c1ccc2c(c1)NC(=O)C(C)O2)C(=O)O (configuration not stated) | > 100 µM | 80.2% | –
Cc1cc(/C=C2\NC(=O)NC2=O)c(C)n1-c1ccc(OCc2ccc(Cl)cc2Cl)cc1 | 8.73 µM | – | Activity [6]: inactive
Cc1cc(/C=C2\NC(=O)NC2=O)cc(C)c1OCc1cccc([N+](=O)[O-])c1 | 17.8 µM | – | –
CCC(C)Oc1ccc(/C=C2\NC(=O)NC2=O)cc1 (configuration not stated) | 52.8 µM | – | –
